CCR6 antagonist – blocks CCL20-driven beta-arrestin recruitment at human CCR6. CHO-K1 CCR6 PathHunter beta-arrestin, luminescence, CCL20-stimulated. inhibition, % at 20 µM. 340,000 tested, 0.49% active;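 active = compounds whose inhibition of the agonist-driven luminescence signal at 20 µM reaches about 50%, limit read from the data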;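 note: cells stimulated with CCL20 at 14 nM final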
Target sequence (P51684 whole entry, looked up): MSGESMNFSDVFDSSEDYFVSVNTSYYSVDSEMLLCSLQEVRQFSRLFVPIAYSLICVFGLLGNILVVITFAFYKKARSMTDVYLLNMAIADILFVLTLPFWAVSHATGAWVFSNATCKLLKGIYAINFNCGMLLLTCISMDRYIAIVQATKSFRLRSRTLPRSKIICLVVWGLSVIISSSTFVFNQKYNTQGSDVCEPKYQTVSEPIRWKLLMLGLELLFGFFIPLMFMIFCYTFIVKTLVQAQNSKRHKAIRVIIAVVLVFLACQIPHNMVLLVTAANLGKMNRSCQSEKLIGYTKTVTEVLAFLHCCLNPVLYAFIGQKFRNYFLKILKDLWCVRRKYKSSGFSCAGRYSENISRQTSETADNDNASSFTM
APJ antag – blocks the human apelin receptor APJ; CHO-K1 APJ beta-arrestin complementation, luminescence; inhibition, % at 20 µM; 330,000 tested, 0.32% active;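 active = inhibition above about 40% at 20 µM, limit read from the data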;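 note: cells challenged with 10 nM apelin-13 agonist together with compound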
Target sequence (P35414 whole entry, looked up): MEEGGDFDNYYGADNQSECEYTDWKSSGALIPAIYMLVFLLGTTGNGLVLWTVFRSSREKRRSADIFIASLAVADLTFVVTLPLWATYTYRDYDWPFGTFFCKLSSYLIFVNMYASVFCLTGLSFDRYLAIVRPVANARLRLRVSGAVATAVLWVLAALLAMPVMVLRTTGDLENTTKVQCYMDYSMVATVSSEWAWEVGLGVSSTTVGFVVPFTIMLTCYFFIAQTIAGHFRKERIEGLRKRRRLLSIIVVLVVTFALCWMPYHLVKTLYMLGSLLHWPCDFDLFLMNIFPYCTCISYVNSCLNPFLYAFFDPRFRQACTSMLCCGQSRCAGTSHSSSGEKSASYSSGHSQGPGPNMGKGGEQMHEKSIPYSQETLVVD
PfG6PD inh – PfG6PD (Plasmodium falciparum) enzyme inhibition; PfGluPho enzyme, NADPH resazurin-diaphorase fluorescence; inhibition, % at 20 µM; 350,000 tested, 0.78% active; AID 504690;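 active = inhibition reaching at least a set limit at 20 µM in the primary screen, cut at about 59% in these data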
APJ ag – agonists of human APJ apelin receptor; P35414; CHO-K1 APJ PathHunter beta-arrestin, luminescence; 0% DMSO wells, 100% apelin; AID 2520; 330,000 tested, 0.11% active; activation, % at 20 µM;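 active = activation more than six SD over the plate average, tested at 20 µM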
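Material: engineered CHO-K1 APJ arrestin reporter cells; amount: 1000 CHO-K1 reporter cells seeded per well; incubation: compound stimulation 90 min at 25 °C, detection 60 min; signal: luminescent beta-gal fragment complementation, chemiluminescent substrate; read-out basis: APJ agonist activity; controls: DMSO-only wells as negative, 10 nM Apelin-13 as positive control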
CXCR6 block – inhibitors of human CXCR6 receptor; CHO-K1 PathHunter CXCR6 beta-arrestin, luminescence; AID 602244; inhibition, % at 20 µM; 360,000 tested, 0.36% active; O00574; in the data active = inhibition above about 34%, passing the limit was not always enough;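 note: antagonist mode with CXCL16 agonist at 10 nM final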
B2AR ag – human beta-2 adrenergic receptor agonism by FAP; AID 504454; response, % (test concentration not listed); 340,000 tested, 0.43% active; Am2.2-beta2AR cells, FAP receptor internalization, flow cytometry;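 active = response above a set limit, near 3 SD of response in nonfluorescent compounds, cut at about 42% in these data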
PfG6PD confirm – confirmation of Plasmodium falciparum G6PD inhibitors; shares compounds with PfG6PD inh; recombinant PfGluPho, NADPH-diaphorase-resazurin fluorescence; inhibition, % at 20 µM; 2,400 tested, 34% active; AID 504753;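 active = inhibition of at least 50% at 20 µM in any single replicate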
Diaph ctr 10uM – diaphorase inhibition or oxidation at 10 uM NADPH. shares compounds with PfG6PD inh. diaphorase-coupled resazurin reduction, fluorescence, NADPH 10 uM. inhibition, % at 20 µM. 820 tested, 39% active;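 active = average inhibition reaching 50% or more with the compound at 20 µM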;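 note: resorufin red fluorescence formed as diaphorase reduces resazurin using NADPH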
Diaphorase 30uM – counter-screen for P. falciparum G6PD inhibitors: diaphorase inhibitors, oxidizers; shares compounds with PfG6PD inh; inhibition, % at 20 µM; 820 tested, 29% active; Diaphorase/resazurin coupled assay, resorufin fluorescence, 30 uM NADPH;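 active = inhibition averaging 50% or more, tested at 20 µM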
Large screens that a line does not name were inactive (follow-up assays come after a bar, where shown). Only some compounds are listed: those with a hit (about 1.7% of all), similar ones and a draw of the others.

S=C1SCN(Cc2ccco2)CN1Cc1ccco1	none
COc1ccc(S(=O)(=O)Nc2c(C(=O)O)[nH]c3ccc(OC)cc23)c(OC)c1	PfG6PD inh 67 | PfG6PD confirm inactive
COC(=O)c1ccccc1NC1=C/C(=N\S(=O)(=O)c2ccc(C(=O)O)cc2)c2ccccc2C1=O	CCR6 antagonist 55.0, PfG6PD inh 96.2, B2AR ag 60.5 | PfG6PD confirm 86.2 | Diaph ctr 10uM 63.7 | Diaphorase 30uM 64.3
Cc1ccc(-c2nc(CS(=O)CC(=O)NCCN3CCCCC3C)c(C)o2)cc1 (stereo unspecified)	none
COc1ccc(CC(=O)Nc2cccc(-c3nnc(-c4ccccc4)o3)c2)cc1OC	none (no result: APJ antag, APJ ag)
CN(C(=O)Cn1cnc([N+](=O)[O-])n1)C1CCCCC1	none
O=C(CSc1nc2cc(Cl)ccc2s1)c1cc2ccccc2o1	PfG6PD inh 63.6 | PfG6PD confirm inactive
CCN(C(=O)CSc1nnc(CNc2cccc(OC)c2)n1C1CCCCC1)C1CCS(=O)(=O)C1 (stereo unspecified)	none
c1ccc(-n2ncc3c(NC4CCCCCC4)ncnc32)cc1	PfG6PD inh 96 | PfG6PD confirm inactive
COc1ccc(N(CC(=O)N2CCCC2)S(=O)(=O)c2ccc(NC(C)=O)cc2)cc1	none
CCCC(=O)N1c2ccccc2C(=C2SC(C(=O)OC)=C(C(=O)OC)S2)C(=S)C1(C)C	none (no result: CCR6 antagonist)
CCn1ncc2c(OCc3ccc(C#N)cc3)cc(C)nc21	PfG6PD inh 68 | PfG6PD confirm inactive
COc1cccc2c3cccc(OC)c3c3[nH]cnc3c12	PfG6PD inh 67.8 (no result: APJ antag, APJ ag) | PfG6PD confirm inactive
CC(=O)Nc1sc(C)c(C)c1C(=O)OCC(=O)N(CCC#N)c1cc(C)cc(C)c1	none
CCN1C(=O)[C@H]2[C@@H](c3ccc(-c4ccc5c(c4)OCO5)cc3)N3CCC[C@@]3(C(=O)OC)[C@H]2C1=O	none
Cc1c(N=Nc2ccc(O)cc2)c(=O)n(-c2ccccc2)n1C	none
C=C(CN(C)C)C(=O)c1ccc(C)cc1C	CCR6 antagonist 108, PfG6PD inh 68, CXCR6 block 88 (no result: APJ antag, APJ ag) | PfG6PD confirm inactive
Cc1ccc(NS(=O)(=O)c2ccc(C(=O)N3CC(C)CC(C)C3)cc2)cc1 (stereo unspecified)	none
CN(C)c1nc(=NCc2cccs2)ss1	CCR6 antagonist 111.2, PfG6PD inh 60.5, CXCR6 block 92.1 (no result: APJ antag, APJ ag) | PfG6PD confirm 49.3 | Diaph ctr 10uM inactive | Diaphorase 30uM inactive
O=C1C(Nc2ccccc2)=C/C(=N/S(=O)(=O)c2cccs2)c2ccccc21	CCR6 antagonist 64.1, PfG6PD inh 109.7, CXCR6 block 42.3, B2AR ag 48.6 (no result: APJ antag, APJ ag) | PfG6PD confirm 92.0 | Diaph ctr 10uM 77.9 | Diaphorase 30uM 79.6
CCOC(=O)c1csc(NC(=O)CSc2nnnn2-c2ccc(OC)cc2)n1	none
O=C(CSCc1cccc(Br)c1)N=Nc1c(O)[nH]c2ccccc12	none
CCc1cc[n+](C2=C([O-])c3ccccc3C(=O)/C2=N\S(=O)(=O)c2cccs2)cc1	PfG6PD inh 95 | PfG6PD confirm 72 | Diaph ctr 10uM 66 | Diaphorase 30uM 75
Cc1ccc(-c2csc(NC(=O)c3cccc(C)c3)c2C(=O)O)cc1	none
O=S(=O)(c1cnc(Cl)c(Cl)c1)N1CCc2ccccc21	none
Cc1ccc(-c2csc(NC(=O)/C=C/c3ccco3)c2C(=O)O)cc1	PfG6PD inh 92.5 | PfG6PD confirm 57.5 | Diaph ctr 10uM 57.9 | Diaphorase 30uM 59.2
COc1ccccc1NS(=O)(=O)c1cc(NC(=S)NCCN2CCOCC2)ccc1N1CCOCC1	PfG6PD inh 66.4 | PfG6PD confirm inactive
Cc1ccccc1OCC(=O)N/N=C/c1cccc(Oc2ccc([N+](=O)[O-])cc2[N+](=O)[O-])c1	PfG6PD inh 127 | PfG6PD confirm 93 | Diaph ctr 10uM 87 | Diaphorase 30uM 71
Nc1nc(Sc2ccc([N+](=O)[O-])c3nonc23)c2[nH]cnc2n1	PfG6PD inh 121.8 (no result: APJ antag, APJ ag) | PfG6PD confirm 109.1 | Diaph ctr 10uM 96.9 | Diaphorase 30uM 84.5
COc1ccc(C(=O)Nc2nnc(C(F)(F)F)s2)cc1	PfG6PD inh 118.0 | PfG6PD confirm 96.2 | Diaph ctr 10uM 88.9 | Diaphorase 30uM 62.4
O=C(Nc1nnc(S(=O)(=O)N2CCOCC2)s1)c1ccc(Cl)cc1	PfG6PD inh 104.5 | PfG6PD confirm 72.2 | Diaph ctr 10uM 71.8 | Diaphorase 30uM 53.5
Cc1cc(C)nc(SSc2nc(C)cc(C)n2)n1	PfG6PD inh 65 | PfG6PD confirm 64 | Diaph ctr 10uM inactive | Diaphorase 30uM inactive
CCOC(=O)C(=O)N1CCC(Cc2ccccc2)CC1	none
COc1ccc2c(C)cc(Sc3nnnn3-c3ccccc3)nc2c1	PfG6PD inh 60 | PfG6PD confirm inactive
CC(=O)c1sc2nsc(SCCN3CCOCC3)c2c1N	PfG6PD inh 77.6 | PfG6PD confirm inactive
CC1CCN(S(=O)(=O)c2nnc(NC(=O)c3cccc(Cl)c3)s2)CC1	PfG6PD inh 86.2 | PfG6PD confirm inactive
CCN(CC)S(=O)(=O)c1cccc(NC(=O)c2cc3ccccc3o2)c1	none
Cc1ccc(-n2c(C)cc(C(=O)NS(=O)(=O)c3ccc(C)cc3)c2C)cc1	none
Cc1ccc(C)c(Nc2cc(C)nc3ccccc23)c1	none
CC1=C(C(=O)N(C(C)C)C(C)C)CC(CC(=O)NCc2ccco2)C(=O)N1CCCN1CCCC1=O (stereo unspecified)	none (no result: CCR6 antagonist, APJ antag, PfG6PD inh, APJ ag, B2AR ag)
Cc1ccc(-n2nc3c(N4CCC(C(=O)NCc5ccccc5C)CC4)nnc(C)c3c2C)cc1	none
CCOC(=O)C1CCN(S(=O)(=O)c2cccc3nonc23)CC1	none
Cc1ccc(NC(=O)c2cc(C)n(-c3ccccc3)c2C)cc1	PfG6PD inh 94.7 | PfG6PD confirm 53.1 | Diaph ctr 10uM 53.4 | Diaphorase 30uM inactive
COc1ccc(C(=O)Nc2cc(C)c(NC(=O)c3ccccn3)cn2)cc1	PfG6PD inh 67 | PfG6PD confirm inactive
COc1ccc(OC)c(CCNC(=O)CCCc2nnc3n(C)c(=O)c4sccc4n23)c1	none
Cc1cc(Nc2ccccc2)nc(NCc2ccccc2)n1	none
[O-]/[N+](=C/c1cccnc1)c1ccc(Br)cc1	PfG6PD inh 104.6 | PfG6PD confirm 78.3 | Diaph ctr 10uM 68.2 | Diaphorase 30uM inactive
Oc1cc2c(cc1O)C1c3ccc(O)c(O)c3OCC1(O)C2 (stereo unspecified)	PfG6PD inh 113 | PfG6PD confirm 106 | Diaph ctr 10uM 74 | Diaphorase 30uM inactive
COC(=O)[C@@]1(Sc2ccc(C)cc2)CC(=O)N[C@@H]1c1ccc(C(F)(F)F)cc1	none (no result: CCR6 antagonist, APJ antag, PfG6PD inh, APJ ag, B2AR ag)
CCc1nnc(NC(=O)c2cccc(OC)c2)s1	PfG6PD inh 61.7 | PfG6PD confirm inactive
CCC1CCc2c(sc(NC(=O)c3ccco3)c2C(N)=O)C1 (stereo unspecified)	none

Screening results deposited in PubChem by several laboratories.
